We go through four compounds from ChEMBL document CHEMBL5316332 (J Med Chem, 2023).

Series [1] has as its target T1, Bone morphogenetic protein receptor type-2 (Homo sapiens, UniProt Q13873).
T1 sequence (Q13873 whole entry): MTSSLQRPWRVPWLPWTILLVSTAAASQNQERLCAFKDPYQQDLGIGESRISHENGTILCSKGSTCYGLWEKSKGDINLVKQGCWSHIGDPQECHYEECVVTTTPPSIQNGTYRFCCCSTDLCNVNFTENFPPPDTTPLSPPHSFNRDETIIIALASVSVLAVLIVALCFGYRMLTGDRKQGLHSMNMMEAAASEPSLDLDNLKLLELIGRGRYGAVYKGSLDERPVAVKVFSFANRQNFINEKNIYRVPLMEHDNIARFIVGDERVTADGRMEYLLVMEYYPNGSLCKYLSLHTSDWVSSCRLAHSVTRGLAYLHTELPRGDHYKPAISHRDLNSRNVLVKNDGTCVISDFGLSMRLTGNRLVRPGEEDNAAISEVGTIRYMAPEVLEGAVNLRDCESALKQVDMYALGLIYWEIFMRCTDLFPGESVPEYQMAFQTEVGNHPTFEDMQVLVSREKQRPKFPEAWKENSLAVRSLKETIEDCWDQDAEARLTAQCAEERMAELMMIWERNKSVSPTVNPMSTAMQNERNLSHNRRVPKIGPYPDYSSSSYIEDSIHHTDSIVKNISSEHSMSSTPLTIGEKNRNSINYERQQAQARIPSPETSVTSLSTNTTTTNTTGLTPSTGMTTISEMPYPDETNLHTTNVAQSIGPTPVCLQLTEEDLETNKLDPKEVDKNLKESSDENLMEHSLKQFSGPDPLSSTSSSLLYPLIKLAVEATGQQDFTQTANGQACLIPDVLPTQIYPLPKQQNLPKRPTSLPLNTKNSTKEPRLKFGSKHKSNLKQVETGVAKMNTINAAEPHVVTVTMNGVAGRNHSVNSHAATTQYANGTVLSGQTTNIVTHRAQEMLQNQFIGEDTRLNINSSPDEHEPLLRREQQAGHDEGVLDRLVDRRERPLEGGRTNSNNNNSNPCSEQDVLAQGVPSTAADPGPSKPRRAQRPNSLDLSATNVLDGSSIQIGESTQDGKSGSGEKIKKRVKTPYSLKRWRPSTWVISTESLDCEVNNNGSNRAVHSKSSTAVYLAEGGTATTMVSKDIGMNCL
Briefly: Inhibition of recombinant C-terminal 6His-tagged human BMPR2 (188 to 517 residues) expressed in Escherichia coli Rosetta assessed as apparent inhibition constant using ATP as substrate incubated for 30 mins by Morrison plot analysis. The conditions noted are these: read-out: Ki(app). Summed up: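 Purified His-tagged BMPR2 kinase domain with no peptide substrate (intrinsic ATPase). 10 μM ATP, 0.02% Tween-20, kinase buffer, 50 μL, enzyme level optimized for initial-velocity conditions. 30 min at 30 °C. Leftover ATP read by Kinase-Glo luminescence, with no-kinase controls. Kiapp from a modified Morrison equation fitted to normalized fractional activity, assuming no specific inhibition mode.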

Series [2] concerns the target T2, Activin receptor type-1B (Homo sapiens) (UniProt P36896).
T2 sequence (whole entry): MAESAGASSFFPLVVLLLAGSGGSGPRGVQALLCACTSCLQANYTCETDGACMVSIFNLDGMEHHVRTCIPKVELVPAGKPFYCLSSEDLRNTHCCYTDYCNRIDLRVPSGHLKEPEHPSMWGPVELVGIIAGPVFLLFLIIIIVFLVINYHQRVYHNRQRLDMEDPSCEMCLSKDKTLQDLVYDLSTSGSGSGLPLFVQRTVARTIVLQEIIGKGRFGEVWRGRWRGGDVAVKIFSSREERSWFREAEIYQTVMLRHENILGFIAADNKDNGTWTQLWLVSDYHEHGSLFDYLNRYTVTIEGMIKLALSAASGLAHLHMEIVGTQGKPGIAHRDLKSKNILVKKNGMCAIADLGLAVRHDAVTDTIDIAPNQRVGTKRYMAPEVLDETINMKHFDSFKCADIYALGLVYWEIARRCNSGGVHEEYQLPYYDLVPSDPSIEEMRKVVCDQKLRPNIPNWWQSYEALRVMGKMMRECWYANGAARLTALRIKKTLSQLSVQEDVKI
Briefly: Inhibition of ACVR1B (unknown origin) by Z'-LYTE assay. A digest of the protocol:
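Outsourced SelectScreen profiling by Z'-LYTE, a fluorescence coupled-enzyme kinase activity assay based on protease sensitivity of nonphosphorylated versus phosphorylated peptide.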

Series [3] can be described thus: Metabolic stability in mouse liver microsomes assessed as half life at 2 uM and mesured upto 60 mins in presence of NADPH by UHPLC-MS analysis. It is filed as ADME, Microsome. The following applies: microsomes, 1 h, 2 µM. On the technique in general: Microsomes from liver hold many membrane-bound enzymes, among them those of drug oxidation.
The target of the next series is TGF-beta receptor type-2 (Homo sapiens, UniProt P37173). Briefly: Inhibition of TGFBR2 (unknown origin) by LanthaScreen TR-FRET assay. A digest of the protocol: (§1)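 Outsourced SelectScreen profiling using a LanthaScreen TR-FRET binding format, in which a tight-binding tracer is displaced from the kinase.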
Sequence of TGF-beta receptor type-2 (P37173 whole entry): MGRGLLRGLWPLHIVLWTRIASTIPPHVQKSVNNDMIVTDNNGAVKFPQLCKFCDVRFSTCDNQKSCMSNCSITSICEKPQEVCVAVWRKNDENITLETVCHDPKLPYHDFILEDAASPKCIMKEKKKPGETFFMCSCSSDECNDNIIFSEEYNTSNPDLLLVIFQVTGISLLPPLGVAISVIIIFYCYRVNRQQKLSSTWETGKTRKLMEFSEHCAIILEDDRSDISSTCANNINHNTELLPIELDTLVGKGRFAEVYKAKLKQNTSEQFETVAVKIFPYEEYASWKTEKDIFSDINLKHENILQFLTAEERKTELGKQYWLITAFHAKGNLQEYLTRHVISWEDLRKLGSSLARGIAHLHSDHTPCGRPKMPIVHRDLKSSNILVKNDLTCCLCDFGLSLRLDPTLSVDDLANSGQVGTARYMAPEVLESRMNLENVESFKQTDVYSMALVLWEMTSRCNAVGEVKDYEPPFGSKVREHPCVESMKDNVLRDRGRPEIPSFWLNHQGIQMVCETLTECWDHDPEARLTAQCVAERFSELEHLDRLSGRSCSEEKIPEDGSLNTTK
In general terms: TR-FRET usually uses a lanthanide donor and a delayed reading to cut background.

Series [4] deals with Bone morphogenetic protein receptor type-1B (Homo sapiens, UniProt O00238). Briefly: Inhibition of BMPR1B (unknown origin) by LanthaScreen TR-FRET assay. A digest of the protocol:
as §1

In series [5] the target is T1, Bone morphogenetic protein receptor type-2. Briefly: Inhibition of recombinant C-terminal 6His-tagged human BMPR2 (188 to 517 residues) expressed in Escherichia coli Rosetta by LanthaScreen TR-FRET assay. A digest of the protocol:
as §1

Series [6] can be described thus: Metabolic stability in human liver microsomes assessed as half life at 2 uM and mesured upto 60 mins in presence of NADPH by UHPLC-MS analysis. The conditions noted are these: microsomes, 1 h, 2 µM. It is filed as ADME, Microsome.
In another series the target is Activin receptor type-2A (Homo sapiens, UniProt P27037). Briefly: Inhibition of ACVR2A (unknown origin) by LanthaScreen TR-FRET assay. Summed up:
as §1

Series [7] has as its target Bone morphogenetic protein receptor type-1A (Homo sapiens, UniProt P36894). Briefly: Inhibition of BMPR1A (unknown origin) by LanthaScreen TR-FRET assay. Summed up:
as §1

A further series deals with Activin receptor type-2B (Homo sapiens, UniProt Q13705). Briefly: Inhibition of ACVR2B (unknown origin) by LanthaScreen TR-FRET assay. A digest of the protocol:
as §1

A further series deals with T3, Activin receptor type-1 (Homo sapiens, UniProt Q04771).
T3 sequence (Q04771 whole entry): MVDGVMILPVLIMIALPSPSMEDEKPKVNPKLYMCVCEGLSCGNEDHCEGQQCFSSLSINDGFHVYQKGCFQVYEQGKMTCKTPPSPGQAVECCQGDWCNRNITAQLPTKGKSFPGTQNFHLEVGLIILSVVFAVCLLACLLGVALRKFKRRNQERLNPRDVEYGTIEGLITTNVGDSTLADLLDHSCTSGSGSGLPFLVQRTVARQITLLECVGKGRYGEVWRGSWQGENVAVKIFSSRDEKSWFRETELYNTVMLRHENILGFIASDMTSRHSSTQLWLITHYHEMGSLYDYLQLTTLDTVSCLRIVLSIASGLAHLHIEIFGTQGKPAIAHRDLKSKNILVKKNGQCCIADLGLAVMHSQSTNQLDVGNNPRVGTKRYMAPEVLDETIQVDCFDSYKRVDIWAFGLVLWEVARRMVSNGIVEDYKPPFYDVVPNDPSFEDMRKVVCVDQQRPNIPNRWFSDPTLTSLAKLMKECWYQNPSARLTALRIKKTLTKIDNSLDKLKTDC
Briefly: Inhibition of ACVR1 (unknown origin) by LanthaScreen TR-FRET assay. A digest of the protocol: as §1

Structures are written as SMILES. Activity calls are given as the source filed them. The calls are words filed in the database; no cut-off is given here.

Sequence of Activin receptor type-2B (Q13705 whole entry): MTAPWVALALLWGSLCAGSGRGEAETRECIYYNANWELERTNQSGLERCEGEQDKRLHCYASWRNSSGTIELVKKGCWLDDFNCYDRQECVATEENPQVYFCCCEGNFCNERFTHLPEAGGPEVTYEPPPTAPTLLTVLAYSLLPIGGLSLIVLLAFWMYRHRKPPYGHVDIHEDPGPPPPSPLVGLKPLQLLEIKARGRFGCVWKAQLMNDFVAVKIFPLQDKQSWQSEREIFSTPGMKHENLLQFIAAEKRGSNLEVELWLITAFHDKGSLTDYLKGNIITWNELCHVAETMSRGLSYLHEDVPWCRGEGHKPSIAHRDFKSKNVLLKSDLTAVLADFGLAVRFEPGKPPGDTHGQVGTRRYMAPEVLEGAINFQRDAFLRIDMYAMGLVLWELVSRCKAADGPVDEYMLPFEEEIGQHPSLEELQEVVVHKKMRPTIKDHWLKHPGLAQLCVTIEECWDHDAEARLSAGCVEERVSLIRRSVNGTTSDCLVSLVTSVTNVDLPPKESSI
Sequence of Activin receptor type-2A (P27037 whole entry): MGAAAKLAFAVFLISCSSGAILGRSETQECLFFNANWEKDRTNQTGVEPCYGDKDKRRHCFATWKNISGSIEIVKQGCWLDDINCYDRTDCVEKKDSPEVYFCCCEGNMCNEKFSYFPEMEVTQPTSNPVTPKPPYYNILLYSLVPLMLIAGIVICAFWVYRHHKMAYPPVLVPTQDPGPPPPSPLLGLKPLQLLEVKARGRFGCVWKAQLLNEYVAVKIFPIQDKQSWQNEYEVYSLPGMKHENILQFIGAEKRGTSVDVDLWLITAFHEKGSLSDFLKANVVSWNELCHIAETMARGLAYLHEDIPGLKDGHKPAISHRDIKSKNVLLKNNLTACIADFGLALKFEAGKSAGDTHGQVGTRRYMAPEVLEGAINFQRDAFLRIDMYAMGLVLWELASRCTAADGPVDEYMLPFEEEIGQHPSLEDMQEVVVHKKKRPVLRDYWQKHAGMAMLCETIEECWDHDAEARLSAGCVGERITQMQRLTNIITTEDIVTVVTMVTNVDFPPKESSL
Sequence of Bone morphogenetic protein receptor type-1A (P36894 whole entry): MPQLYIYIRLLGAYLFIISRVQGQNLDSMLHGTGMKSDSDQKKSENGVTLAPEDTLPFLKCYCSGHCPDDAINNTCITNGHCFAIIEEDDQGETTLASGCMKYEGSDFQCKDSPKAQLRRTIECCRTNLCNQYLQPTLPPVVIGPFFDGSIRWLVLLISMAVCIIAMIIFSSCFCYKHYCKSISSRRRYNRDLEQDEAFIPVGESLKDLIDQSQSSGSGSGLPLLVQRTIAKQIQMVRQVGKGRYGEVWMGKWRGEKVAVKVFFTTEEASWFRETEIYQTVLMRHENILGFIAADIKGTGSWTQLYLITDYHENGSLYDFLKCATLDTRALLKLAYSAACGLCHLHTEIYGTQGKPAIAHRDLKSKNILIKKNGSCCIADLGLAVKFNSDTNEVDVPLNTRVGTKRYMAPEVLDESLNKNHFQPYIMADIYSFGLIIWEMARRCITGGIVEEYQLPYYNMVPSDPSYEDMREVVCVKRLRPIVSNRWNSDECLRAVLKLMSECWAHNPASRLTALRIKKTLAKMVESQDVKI
Sequence of Bone morphogenetic protein receptor type-1B (O00238 whole entry): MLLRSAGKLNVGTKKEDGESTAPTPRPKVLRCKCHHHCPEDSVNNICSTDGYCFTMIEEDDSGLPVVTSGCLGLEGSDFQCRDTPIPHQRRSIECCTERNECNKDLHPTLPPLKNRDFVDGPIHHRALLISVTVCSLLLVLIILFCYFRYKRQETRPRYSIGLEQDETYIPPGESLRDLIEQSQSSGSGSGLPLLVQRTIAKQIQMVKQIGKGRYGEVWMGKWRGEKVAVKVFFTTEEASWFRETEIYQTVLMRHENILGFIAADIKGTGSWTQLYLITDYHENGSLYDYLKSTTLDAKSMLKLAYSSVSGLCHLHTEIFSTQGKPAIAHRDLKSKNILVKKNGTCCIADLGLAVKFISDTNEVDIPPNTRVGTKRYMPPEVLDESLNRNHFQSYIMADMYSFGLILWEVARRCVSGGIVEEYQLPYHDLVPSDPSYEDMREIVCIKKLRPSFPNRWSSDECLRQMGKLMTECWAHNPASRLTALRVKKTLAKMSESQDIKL

The IC50 is the point on the concentration scale where inhibition reaches its midpoint. On to `COc1cnc(Nc2cccc(S(N)(=O)=O)c2)nc1N1CCN(c2ccccc2)C(=O)C1`, for which the Ki in series [1] was determined as 7 nM. The inhibition result (in series [2]; on TGF-beta receptor type-2; in series [4]; on Activin receptor type-2A; in [7]; on Activin receptor type-2B) was “inactive” throughout. The t1/2 is reported as 40 min in series [3] and 305 min in series [6]. The IC50 in series [5] amounted to 2.8 nM.

Turning to `CNC(=O)[C@@H]1CC[C@@H](n2c(-c3ccc4cnccc4c3)nc3ccc(C(=O)NCc4cccc(C(N)=O)c4)cc32)C1`, the Ki in series [1] worked out at 6.2 nM. Moreover, the IC50 at Activin receptor type-1 was 251 nM; in series [4] it was greater than 1000 nM; in series [5] it was 1.8 nM; in [7], greater than 1000 nM. In addition, the inhibition result (in series [2]; on TGF-beta receptor type-2; on Activin receptor type-2A; at Activin receptor type-2B) was “inactive” each time.

With `CNC(=O)CCc1ccc(C(=O)NCc2cccc(N3CCN(c4nc(Nc5cccc(S(N)(=O)=O)c5)ncc4OC)CC3)c2)cc1`, the Ki in series [1] stood at 20.6 nM. Also, the IC50 is greater than 1000 nM against Activin receptor type-1 and 1.6 nM in series [5]. Further, the inhibition entry (in series [2]; on TGF-beta receptor type-2; in [4]; at Activin receptor type-2A; in series [7]; at Activin receptor type-2B) was “inactive” each time. For the same compound, the t1/2 was 7 min in [3] and 22 min in series [6].

Regarding `NC(=O)c1cccc(CNC(=O)c2ccc3nc(-c4ccc5cnccc5c4)n(C4CCCC4)c3c2)c1`, in series [1], the Ki was found to be 8 nM. For the same compound, the half-inhibitory concentration (IC50) is 124 nM at Activin receptor type-1, greater than 1000 nM in series [4], 1.2 nM in series [5] and greater than 1000 nM in [7]. Besides, the inhibition result (in series [2]; at TGF-beta receptor type-2; on Activin receptor type-2A; on Activin receptor type-2B) was “inactive” throughout. Moreover, the t1/2 in series [3] amounted to 45 min; in [6] it was 80 min.
